ChEMBL document CHEMBL1141554, “Discovery of new MurF inhibitors via pharmacophore modeling and QSAR analysis followed by in-silico screening” (Bioorg Med Chem, 2008)
pIC50: −log10 of the molar value. The source made the active and inactive calls. The calls are words filed in the database; no cut-off is given here.

Legend:
[1] = biological target: T1, UDP-N-acetylmuramoylalanine-D-glutamyl-lysine-D-alanyl-D-alanine ligase (Streptococcus pneumoniae R6, UniProt Q8DNV6); experiment: Inhibition of Streptococcus pneumoniae MurF
T1 sequence (Q8DNV6 whole entry): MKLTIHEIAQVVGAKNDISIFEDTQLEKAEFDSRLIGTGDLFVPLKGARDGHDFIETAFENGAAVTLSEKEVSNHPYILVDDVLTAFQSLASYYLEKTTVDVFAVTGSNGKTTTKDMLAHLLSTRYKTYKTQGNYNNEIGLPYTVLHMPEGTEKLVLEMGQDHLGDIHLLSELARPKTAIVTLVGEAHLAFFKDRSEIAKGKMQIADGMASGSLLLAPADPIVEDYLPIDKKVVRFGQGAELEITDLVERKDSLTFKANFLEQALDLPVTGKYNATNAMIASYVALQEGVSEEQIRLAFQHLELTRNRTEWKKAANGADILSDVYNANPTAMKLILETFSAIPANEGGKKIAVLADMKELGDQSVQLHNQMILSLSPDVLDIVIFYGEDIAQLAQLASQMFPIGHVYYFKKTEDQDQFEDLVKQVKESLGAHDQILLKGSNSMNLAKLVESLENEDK

[2] = biological target: T2, UDP-N-acetylmuramoyl-tripeptide--D-alanyl-D-alanine ligase (Pseudomonas aeruginosa, UniProt Q9EY48); experiment: Inhibition of Pseudomonas aeruginosa MurF ATPase activity by spectrophotometric assay
T2 sequence (Q9EY48 whole entry): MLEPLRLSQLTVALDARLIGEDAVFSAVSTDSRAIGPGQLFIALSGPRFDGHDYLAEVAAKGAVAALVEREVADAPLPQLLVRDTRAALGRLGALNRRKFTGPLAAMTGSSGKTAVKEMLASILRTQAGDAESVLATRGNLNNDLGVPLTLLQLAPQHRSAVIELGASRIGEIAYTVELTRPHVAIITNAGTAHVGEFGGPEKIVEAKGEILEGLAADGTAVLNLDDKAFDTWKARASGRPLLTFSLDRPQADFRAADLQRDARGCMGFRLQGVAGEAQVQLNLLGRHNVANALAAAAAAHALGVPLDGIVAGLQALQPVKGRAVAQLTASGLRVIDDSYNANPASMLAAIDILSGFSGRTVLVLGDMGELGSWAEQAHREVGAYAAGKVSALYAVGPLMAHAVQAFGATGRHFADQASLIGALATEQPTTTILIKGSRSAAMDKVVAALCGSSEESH
Summary of the method: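 Purified recombinant P. aeruginosa MurF was used at a high enzyme concentration. It was pre-incubated with a range of compound concentrations in pH 8.6 buffer (40 mM KCl, 500 mM NaCl, 1 mg/ml BSA, 10 mM MgCl2) before UDP-MurNAc-Ala-Glu-meso-A2pm and the other substrates were added. IC50 was derived from percent residual ATPase activity versus compound-free enzyme.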

[3] = biological target: T3, UDP-N-acetylmuramoyl-tripeptide--D-alanyl-D-alanine ligase (Pseudomonas aeruginosa) (UniProt Q9EY48); experiment: Inhibition of Pseudomonas aeruginosa MurF ATPase activity assessed as residual enzyme activity at 5 mM by spectrophotometric assay relative to control
T3 sequence (whole entry): T2 sequence (Q9EY48 whole entry)

Escherichia coli = experiment: Antibacterial activity against Escherichia coli; assay type: functional, organism-based
Staphylococcus aureus = experiment: Antibacterial activity against Staphylococcus aureus; assay type: functional, organism-based
Pseudomonas aeruginosa = experiment: Antibacterial activity against Pseudomonas aeruginosa; assay type: functional, organism-based
[4] = system: MurF (Streptococcus pneumoniae); experiment: Inhibition of Streptococcus pneumoniae MurF

SMILES	pIC50 [1]	pIC50 [2]	Activity [3]	other results
N#Cc1c(NC(=O)c2cc(S(=O)(=O)N3CCOCC3)c(F)cc2Cl)sc2c1CCC2	< 5.19			
N#Cc1c(NC(=O)c2cc(S(=O)(=O)N3CCCCC3)ccc2Cl)sc2c1CCC2	5.60			
O=S(=O)(O)c1ccc(/N=N/c2ccc(O)c(/N=N/c3ccc(S(=O)(=O)O)c4ccccc34)c2O)c2ccccc12		< 2.30	100%	
CSc1ncnc2c1ncn2CC(=O)[C@@]1(O)CC[C@H]2[C@@H]3CCC4=CC(=O)CC[C@]4(C)[C@H]3[C@@H](O)C[C@@]21C		2.32	48%	
CCOC(=O)Cn1/c(=N/N=C/c2ccc([N+](=O)[O-])o2)sc2cc(OC)ccc21		< 2.29	51%	
CCN(CC)S(=O)(=O)c1ccc(Cl)c(C(=O)Nc2sc3c(c2C#N)CC(c2ccc(O)cc2)CC3)c1 (stereo not given)	7.27			
O=C1C=CC(=O)C(SCCCSC2=CC(=O)C(SCCCSC3=CC(=O)C=CC3=O)=CC2=O)=C1		3.52	0%	Activity (Escherichia coli): inactive; Activity (Staphylococcus aureus): inactive; Activity (Pseudomonas aeruginosa): inactive
C[C@]12CCC(=O)C=C1CC[C@@H]1[C@@H]2[C@@H](O)C[C@@]2(C)[C@H]1CC[C@]2(O)C(=O)COC(=O)CCC1CCCC1 [HYDROCORTISONE CYPIONATE]		< 2.30	86%	
N#Cc1c(NC(=O)c2cc(S(=O)(=O)N3CCOCC3)c(Cl)cc2Cl)sc2c1CC(c1ccccc1)CC2 (stereo not given)	7.15			
Cn1nnnc1SCC1=C(C(=O)O)N2C(=O)[C@@H](NC(=O)[C@H](OC=O)c3ccccc3)[C@H]2SC1 [CEFAMANDOLE NAFATE]		< 2.30	84%	
CCOC(=O)C1CCc2sc(NC(=O)c3cc(S(=O)(=O)N(CC)CC)ccc3Cl)c(C#N)c2C1 (stereo not given)	5.22			
COc1ccc(NC(=O)C(=O)Cc2nc3ccc([N+](=O)[O-])cc3nc2O)c(OC)c1		3.90	0%	Activity (Escherichia coli): inactive; Activity (Staphylococcus aureus): inactive; Activity (Pseudomonas aeruginosa): inactive
COc1ccc(CCN2C(=O)c3cccc4c(Sc5ccccc5[N+](=O)[O-])ccc(c34)C2=O)cc1OC		3.49	0%	Activity (Escherichia coli): inactive; Activity (Staphylococcus aureus): inactive; Activity (Pseudomonas aeruginosa): inactive
C[C@]12CCC(=O)C=C1CC[C@@H]1[C@@H]2[C@@H](O)C[C@@]2(C)[C@H]1CC[C@]2(O)C(=O)COC(=O)C1C2C=CC(C2)C1C(=O)O (stereo not given in full)		2.37	42%	
O=S(=O)(SC(=S)NCCNC(=S)SS(=O)(=O)c1ccc(Cl)cc1)c1ccc(Cl)cc1		< 2.30	71%	
CCN(CC)S(=O)(=O)c1cc(C(=O)Nc2sc3c(c2C#N)CC(c2ccc(O)cc2)CC3)c(Cl)cc1Cl (stereo not given)	7.17			
C[C@@H]1O[C@@H]1P(=O)(O)O [FOSFOMYCIN]				pIC50 [4]: 4.82
C[C@]12CCC(=O)C=C1CC[C@@H]1[C@@H]2[C@@H](O)C[C@@]2(C)[C@H]1CC[C@]2(O)C(=O)COC(=O)c1cc([N+](=O)[O-])ccc1Cl		< 2.30	67%	
N#Cc1c(NC(=O)c2cc(S(=O)(=O)N3CCOCC3)c(Cl)cc2Cl)sc2c1CC(c1ccc(O)cc1)CC2 (stereo not given)	7.66			
N#Cc1cc(CCc2ccncc2)sc1NC(=O)c1cc(S(=O)(=O)N2CCOCC2)ccc1Cl	5.22			
